We go through five molecules from paper PMC7047575 (The AAPS journal, 2018).

For series [1], the system named is nAChRs. Conditions: cited from earlier work.
For series [2], the target named is α7 nAChRs (Rattus norvegicus, UniProt Q05941). In words: [3H]MLA binding to rat brain membranes. The settings on record: 0.1 nM - 0.1 mM. A digest of the protocol: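 Membranes from rat whole brain minus cortex and cerebellum, washed by repeated 31,000 g spins, with a 10 min 37°C incubation. Binding used 100–140 μg protein, test compound at 7–9 concentrations (0.1 nM–0.1 mM), and [3H]MLA added at 3 nM, in HEPES saline buffer pH 7.5, for 60 min at room temperature. Nonspecific binding was defined with 10 μM nicotine. Read-out by PEI-GF/B filtration and scintillation; n=3.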

Series [3] has as its target SERT (Rattus norvegicus, UniProt P31652). In words: Synaptosomal [3H]5-HT uptake, rat striatal synaptosomes. In kind it is biochemical.
Series [4] concerns the target DAT (Rattus norvegicus, UniProt P23977). In words: Synaptosomal [3H]DA uptake, rat striatal synaptosomes. In kind it is biochemical.
For series [5], the target named is α4β2 nAChRs (Rattus norvegicus, UniProt P09483+P12390). Kind of series: [3H]NIC binding to rat brain membranes. The settings on record: 0.1 nM - 0.1 mM.
The test system of series [6] is METH-sensitized locomotor activity. Kind of series: METH-induced hyperactivity in METH-sensitized rats, GZ-11610 s.c. Type of series: in vivo, rat. Conditions: 1-30 mg/kg, 15 min before METH 1 mg/kg s.c., vs vehicle.
For series [7] the test system is unchanged. In words: METH-induced hyperactivity in METH-sensitized rats, GZ-11610 oral. Type of series: in vivo, rat. The settings on record: 5.6-300 mg/kg.
Series [8] addresses VMAT2 (Rattus norvegicus, UniProt Q01827). Kind of series: Vesicular [3H]DA uptake, rat striatal synaptic vesicles. Type of series: biochemical.
Series [9] addresses hERG channels (Homo sapiens, UniProt Q12809). Kind of series: [3H]Dofetilide binding to hERG channels on HEK-293 cell membranes.
The conditions of series [10]: cited from earlier work.
Series [11] concerns locomotor activity. In words: Locomotor sensitization to repeated METH administration. Type of series: in vivo, rat. The gist of the method: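 Rats randomly assigned to METH or saline groups. Day 0: 60 min chamber habituation without injection. Distance traveled on Days 1 and 10 compared with saline controls and with Day 1.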
Series [12] deals with cells co-expressing VMAT2 and DAT. The settings on record: dissociated cells co-expressing VMAT2 and DAT; cited from earlier work.

SMILES strings stand for the structures. Structures can show the parent of a compound that is named as a salt. Where only a bound is given, the exact number is not on record here.

Chain of hERG channels (Q12809 whole entry): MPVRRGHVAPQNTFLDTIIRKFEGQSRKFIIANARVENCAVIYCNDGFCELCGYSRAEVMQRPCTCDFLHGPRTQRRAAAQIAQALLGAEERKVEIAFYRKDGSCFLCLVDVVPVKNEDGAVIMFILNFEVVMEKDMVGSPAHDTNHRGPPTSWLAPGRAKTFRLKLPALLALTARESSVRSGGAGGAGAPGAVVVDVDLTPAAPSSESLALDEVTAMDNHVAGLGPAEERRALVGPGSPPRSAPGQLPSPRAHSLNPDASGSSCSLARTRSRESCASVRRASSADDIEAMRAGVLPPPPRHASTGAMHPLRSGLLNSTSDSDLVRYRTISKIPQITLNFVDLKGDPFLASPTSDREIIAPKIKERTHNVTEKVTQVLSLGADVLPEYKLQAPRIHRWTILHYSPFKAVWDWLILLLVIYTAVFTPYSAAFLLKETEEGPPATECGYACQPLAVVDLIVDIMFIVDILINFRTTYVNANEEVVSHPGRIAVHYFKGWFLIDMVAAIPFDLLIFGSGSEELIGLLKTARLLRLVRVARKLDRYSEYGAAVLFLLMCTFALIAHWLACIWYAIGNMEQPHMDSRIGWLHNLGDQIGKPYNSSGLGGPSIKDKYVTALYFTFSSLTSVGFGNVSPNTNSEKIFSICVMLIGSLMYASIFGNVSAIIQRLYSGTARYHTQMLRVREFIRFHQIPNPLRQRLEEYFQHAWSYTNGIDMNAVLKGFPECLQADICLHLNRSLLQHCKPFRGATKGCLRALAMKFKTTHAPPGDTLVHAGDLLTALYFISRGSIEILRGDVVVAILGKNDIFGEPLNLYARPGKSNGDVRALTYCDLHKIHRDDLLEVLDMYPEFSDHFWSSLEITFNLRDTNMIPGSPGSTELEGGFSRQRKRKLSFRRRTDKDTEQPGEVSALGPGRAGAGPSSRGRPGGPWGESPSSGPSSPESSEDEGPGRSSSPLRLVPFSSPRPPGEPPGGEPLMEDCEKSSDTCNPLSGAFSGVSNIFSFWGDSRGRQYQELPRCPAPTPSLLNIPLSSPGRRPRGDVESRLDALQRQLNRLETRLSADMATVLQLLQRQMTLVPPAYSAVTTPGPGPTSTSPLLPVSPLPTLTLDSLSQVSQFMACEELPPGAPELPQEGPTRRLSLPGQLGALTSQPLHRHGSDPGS
Chain of VMAT2 (Q01827 whole entry): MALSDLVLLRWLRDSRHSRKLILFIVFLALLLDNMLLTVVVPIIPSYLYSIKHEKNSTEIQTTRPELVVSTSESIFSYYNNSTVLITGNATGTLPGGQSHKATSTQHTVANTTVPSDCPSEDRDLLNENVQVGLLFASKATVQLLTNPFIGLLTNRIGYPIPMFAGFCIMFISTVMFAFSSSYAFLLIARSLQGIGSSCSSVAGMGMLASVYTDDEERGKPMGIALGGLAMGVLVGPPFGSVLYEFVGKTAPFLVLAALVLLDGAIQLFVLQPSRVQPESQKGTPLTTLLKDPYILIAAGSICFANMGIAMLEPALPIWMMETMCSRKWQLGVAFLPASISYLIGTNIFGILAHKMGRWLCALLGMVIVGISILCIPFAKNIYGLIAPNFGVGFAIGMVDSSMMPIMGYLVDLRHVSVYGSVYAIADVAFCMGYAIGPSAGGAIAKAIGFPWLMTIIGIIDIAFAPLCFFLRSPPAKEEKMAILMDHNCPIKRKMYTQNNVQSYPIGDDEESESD
Chain of DAT (P23977 whole entry): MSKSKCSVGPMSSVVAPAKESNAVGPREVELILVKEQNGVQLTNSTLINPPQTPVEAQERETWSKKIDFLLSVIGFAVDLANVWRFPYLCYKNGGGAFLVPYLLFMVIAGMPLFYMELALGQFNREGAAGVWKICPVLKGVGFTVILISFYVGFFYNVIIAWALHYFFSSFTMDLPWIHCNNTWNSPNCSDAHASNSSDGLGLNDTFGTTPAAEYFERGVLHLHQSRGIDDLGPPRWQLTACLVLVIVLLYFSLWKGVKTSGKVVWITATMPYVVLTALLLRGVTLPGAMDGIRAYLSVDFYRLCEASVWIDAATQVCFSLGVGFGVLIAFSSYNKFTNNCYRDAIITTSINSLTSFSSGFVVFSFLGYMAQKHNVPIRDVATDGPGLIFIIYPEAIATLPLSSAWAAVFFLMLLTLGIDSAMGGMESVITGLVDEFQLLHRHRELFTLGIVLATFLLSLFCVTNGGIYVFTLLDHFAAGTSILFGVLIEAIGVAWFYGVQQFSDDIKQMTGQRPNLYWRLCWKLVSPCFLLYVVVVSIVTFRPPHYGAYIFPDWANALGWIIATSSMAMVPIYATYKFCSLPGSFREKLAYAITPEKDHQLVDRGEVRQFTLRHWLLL
Chain of SERT (P31652 whole entry): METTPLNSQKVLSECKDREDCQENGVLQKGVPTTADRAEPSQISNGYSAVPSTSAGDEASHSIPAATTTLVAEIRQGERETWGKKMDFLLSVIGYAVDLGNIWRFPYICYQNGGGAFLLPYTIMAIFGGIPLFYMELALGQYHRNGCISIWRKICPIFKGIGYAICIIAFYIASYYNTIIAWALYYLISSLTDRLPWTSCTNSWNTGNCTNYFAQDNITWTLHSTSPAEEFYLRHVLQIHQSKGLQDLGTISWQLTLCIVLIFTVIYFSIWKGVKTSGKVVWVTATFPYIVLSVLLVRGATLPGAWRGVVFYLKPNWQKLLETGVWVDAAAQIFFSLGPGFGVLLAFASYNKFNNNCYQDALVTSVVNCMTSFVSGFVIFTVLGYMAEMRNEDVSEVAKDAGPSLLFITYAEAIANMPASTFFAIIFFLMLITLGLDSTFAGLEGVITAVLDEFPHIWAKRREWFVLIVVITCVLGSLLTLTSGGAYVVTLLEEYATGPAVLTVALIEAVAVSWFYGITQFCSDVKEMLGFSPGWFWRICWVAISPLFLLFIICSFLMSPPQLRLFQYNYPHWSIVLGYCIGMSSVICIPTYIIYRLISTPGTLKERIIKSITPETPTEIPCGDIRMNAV
Chain of α4β2 nAChRs (P09483 31-630): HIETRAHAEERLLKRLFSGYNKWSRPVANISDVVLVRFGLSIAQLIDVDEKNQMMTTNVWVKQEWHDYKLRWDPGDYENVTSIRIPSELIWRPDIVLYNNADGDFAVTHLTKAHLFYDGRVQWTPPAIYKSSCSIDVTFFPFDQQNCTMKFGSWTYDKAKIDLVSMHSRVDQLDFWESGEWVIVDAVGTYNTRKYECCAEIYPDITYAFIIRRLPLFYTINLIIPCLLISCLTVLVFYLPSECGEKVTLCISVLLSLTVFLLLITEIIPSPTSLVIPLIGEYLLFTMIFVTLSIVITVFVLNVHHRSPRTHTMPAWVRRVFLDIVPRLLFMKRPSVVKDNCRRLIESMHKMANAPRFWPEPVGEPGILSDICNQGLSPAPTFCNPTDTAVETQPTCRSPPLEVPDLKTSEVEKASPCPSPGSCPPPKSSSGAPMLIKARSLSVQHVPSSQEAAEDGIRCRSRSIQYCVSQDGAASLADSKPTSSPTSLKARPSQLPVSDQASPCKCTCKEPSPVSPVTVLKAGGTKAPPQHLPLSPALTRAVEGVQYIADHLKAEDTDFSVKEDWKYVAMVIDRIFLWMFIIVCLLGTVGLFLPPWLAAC
Chain of α4β2 nAChRs (P12390 25-500): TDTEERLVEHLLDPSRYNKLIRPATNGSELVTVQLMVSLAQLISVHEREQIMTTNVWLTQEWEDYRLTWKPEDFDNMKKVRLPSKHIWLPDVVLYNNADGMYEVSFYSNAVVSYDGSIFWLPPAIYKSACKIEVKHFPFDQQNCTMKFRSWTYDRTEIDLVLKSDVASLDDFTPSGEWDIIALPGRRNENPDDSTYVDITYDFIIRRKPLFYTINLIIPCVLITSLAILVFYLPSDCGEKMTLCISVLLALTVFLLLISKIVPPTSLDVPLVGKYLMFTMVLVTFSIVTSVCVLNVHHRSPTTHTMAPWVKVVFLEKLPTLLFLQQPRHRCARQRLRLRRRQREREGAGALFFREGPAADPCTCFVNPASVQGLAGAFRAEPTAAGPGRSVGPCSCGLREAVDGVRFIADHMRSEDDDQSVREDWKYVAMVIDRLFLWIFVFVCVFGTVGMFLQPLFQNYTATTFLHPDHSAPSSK
Chain of α7 nAChRs (Q05941 23-502): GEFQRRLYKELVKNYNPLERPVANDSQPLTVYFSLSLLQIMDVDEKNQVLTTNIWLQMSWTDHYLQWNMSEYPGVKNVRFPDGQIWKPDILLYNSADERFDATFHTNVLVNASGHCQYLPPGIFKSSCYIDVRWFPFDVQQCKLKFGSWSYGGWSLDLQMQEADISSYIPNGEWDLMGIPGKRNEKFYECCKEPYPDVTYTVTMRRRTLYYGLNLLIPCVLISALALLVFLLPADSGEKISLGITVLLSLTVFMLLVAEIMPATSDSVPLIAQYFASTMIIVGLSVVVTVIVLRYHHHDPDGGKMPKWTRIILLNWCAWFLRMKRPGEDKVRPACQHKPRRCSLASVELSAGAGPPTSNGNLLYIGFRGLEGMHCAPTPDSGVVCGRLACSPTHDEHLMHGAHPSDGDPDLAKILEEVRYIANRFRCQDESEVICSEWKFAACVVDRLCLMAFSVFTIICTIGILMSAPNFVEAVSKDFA

Consider `COc1ccc(CCC2CCCC(CCc3ccc(OC)cc3)N2C[C@@H](O)CO)cc1.Cl` (stereo in doubt) [GZ-793A, R-N-(1,2-dihydroxypropyl)-2,6-cis-di-(4-methoxyphenethyl)piperidine hydrochloride], for which the “selectivity for VMAT2 over nAChRs” value in series [1] is greater than 1000 fold.

What is called Ki is a measure of affinity in units of concentration, obtained from inhibition or displacement. In the case of `COc1ccc(CCCN[C@H](C)Cc2ccccc2)cc1` [GZ-11610, R-3-(4-methoxyphenyl)-N-(1-phenylpropan-2-yl)propan-1-amine], the “Imax, inhibition of [3H]MLA binding” value in series [2] was less than 20%. Moreover, the “Imax of [3H]5-HT uptake at SERT” value in series [3] is greater than 95%. Besides, the Ki in [3] amounted to 5.55 µM; in series [4], 2.51 µM; in series [8] (read-out: Ki, inhibition of [3H]DA uptake at VMAT2, rat striatal synaptic vesicles), 0.0087 µM; in series [9], 9.5 µM. Besides, the “Imax of [3H]DA uptake at DAT” value in [4] (0.1 nM - 0.1 mM) is listed as greater than 95%. The “Imax, inhibition of [3H]NIC binding” value in [5] is given as less than 20%. For the same molecule, the “effect on distance traveled after METH in the METH-sensitized group” value in [6] is given as “dose-dependently reduced the distance traveled”; in [7] (15 min before METH 1 mg/kg s.c., vs vehicle), “reduced the distance traveled”. Also, the “effect on locomotor activity in the saline group” value in [7] (one-way ANOVA) is reported as “no significant GZ-11610 effects on locomotor activity”. For the same molecule, the “maximal inhibition (Imax) of [3H]DA uptake at VMAT2” value in [8] (0.1 nM - 0.1 mM) is reported as greater than 95%. The “Imax of [3H]dofetilide binding to hERG channels” value in [9] (HEK-293 cell membranes, 0.1 nM - 0.1 mM) is greater than 80%.

One may read the LogP as a log measure of how a compound divides between an organic and an aqueous phase. In the case of `CN[C@@H](C)Cc1ccccc1` [METH, (+)-Methamphetamine hydrochloride], in series [10], the log partition coefficient (LogP) was 2.10. The “distance traveled compared to saline, Day 10” value in series [11] (METH 1 mg/kg s.c. once daily for 10 days) is on record as “increased distance traveled (p < 0.05)”. For the same molecule, the “distance traveled compared to saline, Day 1” value in series [11] (acute METH 1 mg/kg s.c.) is recorded as “increased (p < 0.05) distance traveled”.

In the case of `COc1cc2c(cc1OC)[C@H]1C[C@@H](O)[C@H](CC(C)C)CN1CC2` [dihydrotetrabenazene], the “reduction of METH-evoked DA efflux” value in [12] was 60%.

As for `CN1[C@@H](CC(=O)c2ccccc2)CCC[C@H]1C[C@H](O)c1ccccc1` [lobeline], the “reduction of METH-evoked DA efflux” value in [12] is reported as 60%.
